One series has as its system Sk-mel-23 melanoma cells. Kind of series: MTT cytotoxicity assay, B-RAF wild type melanoma cells. The series is classed as cell-based. The note with it: Homo sapiens, SK-MEL-23, 48 h, read-out: Sk-mel-23 IC50. In short, it runs like this: (§1)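 WM266.4 (B-RAFV600E) and Sk-mel-23 (B-RAF wild type) melanoma cells were grown in DMEM with FBS, penicillin and streptomycin at 37 °C under CO₂. […] MTT reagent was added and cells re-incubated; absorbance was read at 590 nm. IC50 was taken from concentration–inhibition curves (n = 3).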
For orientation: Tetrazolium dyes change colour on reduction, which living cells bring about.

The test system of the next series is WM266.4 melanoma cells. Kind of series: MTT cytotoxicity assay, B-RAFV600E-mutated melanoma cells. The note with it: for potency against WM266.4 melanoma cells relative to dabrafenib: WM266.4 cells. The series is classed as cell-based. In short, it runs like this: as §1
Another series deals with B-RAF(V600E) (Homo sapiens, UniProt P15056, V600E). Put plainly: B-RAF. The series is classed as biochemical. The note with it: for IC50: B-RAF (V600E) IC50, n = 3; for selectivity for B-RAFV600E kinase over B-RAF wild-type kinase: ratio of kinase IC50 values.
For a further series, the target named is B-RAF (wild-type) (Homo sapiens, UniProt P15056). Put plainly: B-RAF. The series is classed as biochemical.
In series [1] the test system is phosphorylation of downstream ERK1/2 (pT202/Y204) in WM266.4 cells. Put plainly: Cell-based B-RAFV600E kinase assay. Particulars: for pERK 1/2: WM266.4 cell line, mean ± standard error of two experiments. Summed up:
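Phospho-ERK1/2 (pT202/Y204) and total ERK1/2 were measured by a single-step sandwich ELISA (affinity-tagged capture antibody, reporter-conjugated detector antibody). pERK was reported in ng/mL as duplicate determinations. % inhibition was calculated against untreated control cells, as mean ± S.E. of two experiments.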

SMILES strings stand for the structures.

Results on 13 compounds are retold here after publication PMC9513682 (RSC Advances, 2022).

Sequence of B-RAF (wild-type) (P15056 whole entry): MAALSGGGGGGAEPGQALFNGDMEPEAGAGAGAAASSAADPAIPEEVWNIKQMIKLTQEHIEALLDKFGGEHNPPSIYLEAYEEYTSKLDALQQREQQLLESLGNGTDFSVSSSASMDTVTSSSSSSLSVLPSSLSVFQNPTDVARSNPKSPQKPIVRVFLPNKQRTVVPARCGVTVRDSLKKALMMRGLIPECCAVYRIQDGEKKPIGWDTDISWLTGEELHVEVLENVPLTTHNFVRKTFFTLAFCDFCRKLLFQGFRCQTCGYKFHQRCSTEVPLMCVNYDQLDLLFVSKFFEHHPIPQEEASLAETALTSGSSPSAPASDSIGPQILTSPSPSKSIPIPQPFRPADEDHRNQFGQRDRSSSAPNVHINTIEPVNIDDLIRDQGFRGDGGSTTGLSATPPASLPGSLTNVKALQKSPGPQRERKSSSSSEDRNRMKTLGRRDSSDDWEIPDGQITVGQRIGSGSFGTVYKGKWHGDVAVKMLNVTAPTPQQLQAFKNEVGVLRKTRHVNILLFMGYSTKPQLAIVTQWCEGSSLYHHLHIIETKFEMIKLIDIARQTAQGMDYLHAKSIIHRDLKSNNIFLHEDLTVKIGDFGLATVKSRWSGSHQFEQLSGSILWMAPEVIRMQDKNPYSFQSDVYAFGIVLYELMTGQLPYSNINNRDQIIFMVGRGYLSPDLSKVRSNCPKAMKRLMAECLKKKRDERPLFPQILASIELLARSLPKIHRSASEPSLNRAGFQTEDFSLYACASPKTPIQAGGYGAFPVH
Sequence of B-RAF(V600E) (P15056 whole entry V600E): as the sequence (P15056 whole entry) above, with V600E counted along it

Regarding `Cc1ccc(C(CS(=O)(=O)c2ccccc2)=NN=C2N=C(c3ccc(Br)cc3)CS2)cc1` [Compound 13a, N-(2-Benzenesulfonyl-1-p-tolyl-ethylidene)-N′-[4-(4-bromo-phenyl)-5H-thiazol-2-ylidene]-hydrazine], the figures for the IC50 in the series with Sk-mel-23 melanoma cells, at B-RAF(V600E) and against B-RAF (wild-type) were 50200 ± 2560 nM, 23.1 ± 1.2 nM and 97.9 ± 5.2 nM, respectively. In addition, the “potency against WM266.4 melanoma cells relative to dabrafenib” value with WM266.4 melanoma cells was “three to five”. Moreover, the “selectivity for B-RAFV600E kinase over B-RAF wild-type kinase” value (from here on “selectivity for B-RAFV600E kinase”) on B-RAF(V600E) was “approximately four”.
As for `Cc1ccc(N=Nc2sc(NN=C(CS(=O)(=O)c3ccccc3)c3ccc(C)cc3)nc2C)cc1` [Compound 7c, N-(2-Benzenesulfonyl-1-p-tolyl-ethylidene)-N′-(4-methyl-5-p-tolylazo-thiazol-2-yl)-hydrazine], at B-RAF(V600E), the midpoint of inhibition, the IC50, lay at 108 ± 5.6 nM.
On B-RAF(V600E), `Cc1ccc(C(CS(=O)(=O)c2ccccc2)=NNC(N)=S)cc1` [Compound 3, 2-Benzenesulfonyl-1-p-tolyl-ethanone thiosemicarbazone] returned an IC50 of 115 ± 6 nM.
For the compound `Cc1ccc(C(CS(=O)(=O)c2ccccc2)=NNC2=NC(=O)C(=NNc3ccc([N+](=O)[O-])cc3)S2)cc1` [Compound 11c, 2-[N′-(2-Benzenesulfonyl-1-p-tolyl-ethylidene)-hydrazino]-5-[(4-nitro-phenyl)-hydrazono]-thiazol-4-one], the results for the IC50 with Sk-mel-23 melanoma cells, against B-RAF(V600E) and on B-RAF (wild-type) were 22300 ± 1140 nM, 95.4 ± 5 nM and 229 ± 12.3 nM, respectively. Further, the “potency against WM266.4 melanoma cells relative to dabrafenib” value in the series on WM266.4 melanoma cells was found to be 11 fold.
Turning to `Cc1ccc(C(CS(=O)(=O)c2ccccc2)=NNC2=NC(=O)C(=NNc3ccc(Cl)cc3)S2)cc1` [Compound 11b, 2-[N′-(2-Benzenesulfonyl-1-p-tolyl-ethylidene)-hydrazino]-5-[(4-chloro-phenyl)-hydrazono]-thiazol-4-one], at B-RAF(V600E), the IC50 was determined as 185 ± 9.6 nM.
For the compound `Cc1ccc(C(CS(=O)(=O)c2ccccc2)=NNc2nc(C)c(N=Nc3ccccc3)s2)cc1` [Compound 7a, N-(2-Benzenesulfonyl-1-p-tolyl-ethylidene)-N′-(4-methyl-5-phenylazo-thiazol-2-yl)-hydrazine], the IC50 on B-RAF(V600E) stood at 199 ± 10 nM.
`COc1ccc(-c2csc(NN=C(CS(=O)(=O)c3ccccc3)c3ccc(F)cc3)n2)cc1` [Compound 19, N-[2-Benzenesulfonyl-1-(4-fluorophenyl)-ethylidene]-N′-[4-(4-methoxyphenyl)thiazol-2-yl]-hydrazine]: at B-RAF(V600E), 116 ± 8 nM corresponded to half-maximal inhibition (IC50).
`CC(C)(C)c1nc(-c2cccc(NS(=O)(=O)c3c(F)cccc3F)c2F)c(-c2ccnc(N)n2)s1` [Dabrafenib, dabrafenib]: the IC50 in the series on Sk-mel-23 melanoma cells amounted to 9030 ± 460 nM. Further, in series [1], the “pERK 1/2” value is on record as 0.769 ± 0.018 ng mL^−1. Moreover, the “% inhibition of pERK 1/2” value in series [1] (WM266.4 cells, compared with the control cancer cells) was determined as 71.9%.
As to `Cc1ccc(C(CS(=O)(=O)c2ccccc2)=NNc2nc(C)c(N=Nc3cccc(C)c3)s2)cc1` [Compound 7b, N-(2-Benzenesulfonyl-1-p-tolyl-ethylidene)-N′-(4-methyl-5-m-tolylazo-thiazol-2-yl)-hydrazine], the IC50 stood at 7870 ± 400 nM in the series on Sk-mel-23 melanoma cells, 36.3 ± 1.9 nM at B-RAF(V600E) and 124 ± 6.6 nM at B-RAF (wild-type). Also, in series [1], the “pERK 1/2” value came to 1.339 ± 0.035 ng mL^−1. Further, the “potency against WM266.4 melanoma cells relative to dabrafenib” value with WM266.4 melanoma cells is “three to five”. The “selectivity for B-RAFV600E kinase” value on B-RAF(V600E) is “approximately four”.
Consider `Cc1ccc(C(CS(=O)(=O)c2ccccc2)=NNc2nc(-c3ccc(OCCCCOc4ccc(-c5csc(NN=C(CS(=O)(=O)c6ccccc6)c6ccc(C)cc6)n5)cc4)cc3)cs2)cc1` [Compound 15, 1,1′-[1,4-Butanediylbis(oxy)]bis[4-(2-{[2-(benzenesulfonyl)-1-(p-tolyl)ethylidene]-hydrazino}thiazol-4-yl)benzene]], for which the results for the IC50 with Sk-mel-23 melanoma cells, at B-RAF(V600E) and at B-RAF (wild-type) were 17600 ± 890 nM, 51.9 ± 2.7 nM and 251 ± 13.5 nM, respectively. Moreover, the “cytotoxic potency toward WM266.4 rather than Sk-mel-23 melanoma cells” value in the series on WM266.4 melanoma cells (WM266.4 (B-RAFV600E-mutated) versus Sk-mel-23 (B-RAF wild type)) is given as “equal potency”. Further, the “selectivity for B-RAFV600E kinase” value on B-RAF(V600E) is 5 fold.
For the compound `NC(=S)NN=C(CS(=O)(=O)c1ccccc1)c1ccc(F)cc1` [Compound 17, 2-Benzenesulfonyl-1-(4-fluorophenyl)-ethanone thiosemicarbazone], the IC50 in the series on Sk-mel-23 melanoma cells worked out at 12400 ± 630 nM; against B-RAF(V600E), 68.2 ± 3.5 nM; against B-RAF (wild-type), 153 ± 8.2 nM. For the same compound, in the series on WM266.4 melanoma cells, the “potency against WM266.4 melanoma cells relative to dabrafenib” value is given as 11 fold. Also, the “activity toward B-rafV600E as share of the activity of dabrafenib” value at B-RAF(V600E) (relative to dabrafenib) came to 70%.
In turn, `Cc1ccc(C(CS(=O)(=O)c2ccccc2)=NN=C2N=C(c3ccc(C)cc3)CS2)cc1` [Compound 13b, N-(2-Benzenesulfonyl-1-p-tolyl-ethylidene)-N′-(4-p-tolyl-5H-thiazol-2-ylidene)-hydrazine] showed an IC50 against B-RAF(V600E) of 206 ± 11 nM.
Turning to `Cc1ccc(C(CS(=O)(=O)c2ccccc2)=NNC2=NC(=O)C(=NNc3ccccc3)S2)cc1` [Compound 11a, 2-[N′-(2-Benzenesulfonyl-1-p-tolyl-ethylidene)-hydrazino]-5-(phenyl-hydrazono)-thiazol-4-one], the IC50 was found to be 430 ± 20 nM in the series with Sk-mel-23 melanoma cells, 84.9 ± 4.4 nM at B-RAF(V600E) and 361 ± 19.4 nM against B-RAF (wild-type). Besides, in the series with WM266.4 melanoma cells, the “potency against WM266.4 melanoma cells relative to dabrafenib” value was “three to five”. Further, at B-RAF(V600E), the “selectivity for B-RAFV600E kinase” value was “approximately four”.

By IC50 is commonly meant the midpoint of a concentration-inhibition curve.
